# In ChEMBL document CHEMBL3085623, “Oridonin ring A-based diverse constructions of enone functionality: identification of novel dienone analogues effective for highly aggressive breast cancer by inducing apoptosis” (J Med Chem, 2013):
# Calls of active or inactive are those of the source. The calls are words filed in the database; no cut-off is given here.
# Legend:
# MCF7 = test: Antiproliferative activity against human MCF7 cells after 48 hrs by MTT assay; type: functional, cell-based; details: MCF7, 48 h
# Procedure, shortened: (§1)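 Seeded at 1 × 10^4 cells/well, then exposed to DMSO or compound at 0.01, 0.1, 1, 5, 10 and 100 μM for 48 h. MTT (5 mg/mL in PBS) added for a further 4 h, formazan dissolved in DMSO, OD read at 550 nm. Quadruplicate wells per concentration. IC50 from curve fitting; mean ± SE of three independent experiments.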
# MDA-MB-231 [1] = test: Antiproliferative activity against human MDA-MB-231 cells after 48 hrs by MTT assay; type: functional, cell-based; details: MDA-MB-231, 48 h; procedure, shortened: as §1
# HMEC = test: Growth inhibition of human HMEC cells after 24 hrs
# cells = details: Homo sapiens, NCI/ADR-RES, 48 h
# MDA-MB-231 [2] = test: Induction of apoptosis in human MDA-MB-231 cells assessed as downregulation of p65 NF-kappaB level at 10 to 30 uM after 48 hrs by Western blot analysis; type: functional, cell-based
# Procedure, shortened: (§2)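 MDA-MB-231 cells treated 48 h with DMSO or compound. Lysates quantified by Bradford; 30 μg protein run on SDS-PAGE and transferred to PVDF. Blocked in 5% milk, then probed overnight: anti-Bcl-2 1:200, Bax 1:1000, PARP 1:10000, NF-κB p65 1:2000, caspase-3 1:1000, β-actin 1:20000. ECL detection.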
# MDA-MB-231 [3] = test: Induction of apoptosis in human MDA-MB-231 cells assessed as downregulation of PARP level at 10 to 30 uM after 48 hrs by Western blot analysis; type: functional, cell-based; procedure, shortened: as §2
# MDA-MB-231 [4] = test: Induction of apoptosis in human MDA-MB-231 cells assessed as upregulation of cleaved PARP level at 10 to 30 uM after 48 hrs by Western blot analysis; type: functional, cell-based; procedure, shortened: as §2
# MDA-MB-231 [5] = test: Induction of apoptosis in human MDA-MB-231 cells assessed as caspase3 cleavage at 10 to 30 uM after 48 hrs by Western blot analysis; type: functional, cell-based; procedure, shortened: as §2
# MDA-MB-231 [6] = test: Induction of apoptosis in human MDA-MB-231 cells assessed as upregulation of Bax level at 10 to 30 uM after 48 hrs by Western blot analysis; type: functional, cell-based; procedure, shortened: as §2
# MDA-MB-231 [7] = test: Induction of apoptosis in human MDA-MB-231 cells assessed as downregulation of Bcl2 level at 10 to 30 uM after 48 hrs by Western blot analysis; type: functional, cell-based; procedure, shortened: as §2
# MDA-MB-231 [8] = test: Induction of apoptosis in human MDA-MB-231 cells assessed as dead cells at 1 uM after 24 hrs using FITC-annexin V and propidium iodide staining by flow cytometry (reference value: 0.3 to 1.00 %); type: functional
# MDA-MB-231 [9] = test: Induction of apoptosis in human MDA-MB-231 cells assessed as live cells at 1 uM after 24 hrs using FITC-annexin V and propidium iodide staining by flow cytometry (reference value: 83.45 to 89.30 %); type: functional
# MDA-MB-231 [10] = test: Induction of apoptosis in human MDA-MB-231 cells assessed as early apoptotic cells at 1 uM after 24 hrs using FITC-annexin V and propidium iodide staining by flow cytometry (reference value: 4.55 to 4.85 %); type: functional
# MDA-MB-231 [11] = test: Induction of apoptosis in human MDA-MB-231 cells assessed as live cells at 5 uM after 24 hrs using FITC-annexin V and propidium iodide staining by flow cytometry (reference value: 83.45 to 89.30 %); type: functional
# MDA-MB-231 [12] = test: Induction of apoptosis in human MDA-MB-231 cells assessed as live cells at 10 uM after 24 hrs using FITC-annexin V and propidium iodide staining by flow cytometry (reference value: 83.45 to 89.30 %); type: functional
# MDA-MB-231 [13] = test: Induction of apoptosis in human MDA-MB-231 cells assessed as early apoptotic cells at 5 uM after 24 hrs using FITC-annexin V and propidium iodide staining by flow cytometry (reference value: 4.55 to 4.85 %); type: functional
# MDA-MB-231 [14] = test: Induction of apoptosis in human MDA-MB-231 cells after 24 hrs using FITC-annexin V and propidium iodide staining by flow cytometry; type: functional, cell-based
# MDA-MB-231 [15] = test: Induction of apoptosis in human MDA-MB-231 cells assessed as late apoptotic cells at 10 uM after 24 hrs using FITC-annexin V and propidium iodide staining by flow cytometry (reference value: 5.5 to 11.0 %); type: functional
# MDA-MB-231 [16] = test: Induction of apoptosis in human MDA-MB-231 cells assessed as downregulation of p65 NF-kappaB level at 2.5 to 10 uM after 48 hrs by Western blot analysis; type: functional, cell-based; procedure, shortened: as §2
# MDA-MB-231 [17] = test: Induction of apoptosis in human MDA-MB-231 cells assessed as caspase3 activation after 48 hrs by Western blot analysis; type: functional, cell-based; procedure, shortened: as §2
# MDA-MB-231 [18] = test: Inhibition of colony formation of human MDA-MB-231 cells at 0.625 to 10 uM after 2 weeks by crystal violet staining-based GelCount method; type: functional, cell-based
# Procedure, shortened: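 MDA-MB-231 cells seeded at 800/well and left 24 h. Then treated with 0.625–10 μM compound or DMSO, medium with compound renewed every 72 h for two weeks. Stained with 0.01% crystal violet for 10 min after PBS washes. Whole-well density quantified on GelCount. Triplicate; SD; one-way ANOVA.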
# MDA-MB-231 [19] = test: Induction of apoptosis in human MDA-MB-231 cells assessed as dead cells at 5 uM after 24 hrs using FITC-annexin V and propidium iodide staining by flow cytometry (reference value: 0.3 to 1.00 %); type: functional
# MDA-MB-231 [20] = test: Induction of apoptosis in human MDA-MB-231 cells assessed as late apoptotic cells at 5 uM after 24 hrs using FITC-annexin V and propidium iodide staining by flow cytometry (reference value: 5.5 to 11.0 %); type: functional
# MDA-MB-231 [21] = test: Induction of apoptosis in human MDA-MB-231 cells assessed as downregulation of Bcl2 level at 2.5 to 10 uM after 48 hrs by Western blot analysis; type: functional, cell-based; procedure, shortened: as §2
# MDA-MB-231 [22] = test: Induction of apoptosis in human MDA-MB-231 cells assessed as PARP cleavage after 48 hrs by Western blot analysis; type: functional, cell-based; procedure, shortened: as §2
# MDA-MB-231 [23] = test: Induction of apoptosis in human MDA-MB-231 cells assessed as early apoptotic cells at 10 uM after 24 hrs using FITC-annexin V and propidium iodide staining by flow cytometry (reference value: 4.55 to 4.85 %); type: functional
# MDA-MB-231 [24] = test: Induction of apoptosis in human MDA-MB-231 cells assessed as late apoptotic cells at 1 uM after 24 hrs using FITC-annexin V and propidium iodide staining by flow cytometry (reference value: 5.5 to 11.0 %); type: functional
# MDA-MB-231 [25] = test: Induction of apoptosis in human MDA-MB-231 cells assessed as dead cells at 10 uM after 24 hrs using FITC-annexin V and propidium iodide staining by flow cytometry (reference value: 0.3 to 1.00 %); type: functional
# MDA-MB-231 [26] = test: Induction of apoptosis in human MDA-MB-231 cells assessed as upregulation of Bax level at 2.5 to 10 uM after 48 hrs by Western blot analysis; type: functional, cell-based; procedure, shortened: as §2
# MDA-MB-231 [27] = test: Antitumor activity against human MDA-MB-231 cells xenografted in nude mouse assessed as inhibition of tumor growth at 5 mg/kg, ip administered 5 days per week for 10 days; type: functional, organism-based; parameters: dose 5 mg/kg
# Procedure, shortened: (§3)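 Female nude mice, 4–6 weeks old, kept in a barrier unit on a 12 h light-dark cycle. Each mouse received 2.5 × 10^6 freshly harvested MDA-MB-231 cells in 100 μL PBS into the 3rd mammary fat pad. Mice were randomized into 3 groups. Once tumors reached 200 mm3, dosing was 5 mg/kg ip, 5 days/week for 10 days, in 50% DMSO/50% PEG. Tumor volume (0.5 × L × W2) and body weight were measured daily. One-way ANOVA.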
# Mus musculus = test: Toxicity in human MDA-MB-231 cells xenografted nude mouse assessed as change body weight at 5 mg/kg, ip administered 5 days per week for 10 days; type: organism-based; parameters: dose 5 mg/kg, route intraperitoneal; details: in vivo; procedure, shortened: as §3
smiles,measurement,setting,value
C=C1C(=O)[C@@]23C(=O)[C@@H](O)[C@@H]4C(C)(C)[C@@H]5OC[C@]4(C(=O)/C5=C/OC)[C@@H]2CC[C@@H]1[C@H]3O,IC50,MCF7,10.2 µM
same,IC50,MDA-MB-231 [1],> 30 µM
C=C1C(=O)[C@]23[C@H](O)[C@H]1CC[C@H]2[C@]12C=CC(=O)C(C)(C)[C@H]1[C@H](O)[C@@]3(O)OC2,IC50,MCF7,3.48 µM
same,IC50,MDA-MB-231 [1],9.39 µM
same,IC50,HMEC,10.1 µM
C=C1C(=O)[C@]23[C@H](O)[C@H]1CC[C@H]2[C@@]12CO[C@]3(O)[C@@H](O)[C@@H]1C(C)(C)C=CC2=O,IC50,MCF7,1.31 µM
same,IC50,MDA-MB-231 [1],2.23 µM
same,IC50,cells,5.82 µM
same,IC50,HMEC,4.95 µM
C=C1C(=O)[C@@]23C(=O)[C@@H](O)[C@@H]4C(C)(C)[C@@H]5OC[C@]4(C(=O)/C5=C\O)[C@@H]2CC[C@@H]1[C@H]3O,IC50,MCF7,> 30 µM
same,IC50,MDA-MB-231 [1],> 30 µM
C=C1C(=O)[C@]23[C@H](O)[C@H]1CC[C@H]2[C@@]12CO[C@]3(O)[C@@H](O)[C@@H]1C(C)(C)CC[C@@H]2O [ORIDONIN],Activity,MDA-MB-231 [2],Active
same,IC50,MCF7,4.36 µM
same,Activity,MDA-MB-231 [3],Active
same,IC50,MDA-MB-231 [1],28 µM
same,IC50,cells,> 30 µM
same,Activity,MDA-MB-231 [4],Active
same,Activity,MDA-MB-231 [5],inactive
same,IC50,HMEC,5.6 µM
same,Activity,MDA-MB-231 [6],Active
same,Activity,MDA-MB-231 [7],Active
C=C1C(=O)[C@@]23[C@@H]4OC(C)(C)O[C@]25OC[C@]2(C(=O)C=CC(C)(C)[C@H]2[C@@H]5O)[C@@H]3CC[C@@H]14,IC50,MCF7,0.56 µM
same,IC50,MDA-MB-231 [1],3.49 µM
same,IC50,HMEC,5.11 µM
C=C1C(=O)[C@@]23[C@@H]4OC(C)(C)O[C@]25OC[C@]2(C(=O)C(C=O)=CC(C)(C)[C@H]2[C@@H]5O)[C@@H]3CC[C@@H]14,Activity,MDA-MB-231 [8],0.2%
same,Activity,MDA-MB-231 [9],84.95%
same,Activity,MDA-MB-231 [10],3.15%
same,Activity,MDA-MB-231 [11],69.55%
same,Activity,MDA-MB-231 [12],52.25%
same,IC50,MCF7,1.28 µM
same,Activity,MDA-MB-231 [13],10.95%
same,IC50,MDA-MB-231 [1],3.46 µM
same,Activity,MDA-MB-231 [14],Dose-dependent effect
same,Activity,MDA-MB-231 [15],36.1%
same,Activity,MDA-MB-231 [16],Active
same,Activity,MDA-MB-231 [17],Dose-dependent effect
same,IC50,cells,6.55 µM
same,inhibition,MDA-MB-231 [18],Active
same,Activity,MDA-MB-231 [19],0.25%
same,IC50,HMEC,4.51 µM
same,Activity,MDA-MB-231 [20],19.25%
same,Activity,MDA-MB-231 [21],Active
same,Activity,MDA-MB-231 [22],Dose-dependent effect
same,Activity,MDA-MB-231 [23],11.2%
same,Activity,MDA-MB-231 [24],11.7%
same,Activity,MDA-MB-231 [25],0.45%
same,Activity,MDA-MB-231 [26],Active
C=C1C(=O)[C@@]23[C@@H]4OC(C)(C)O[C@]25OC[C@]2(C=CC(=O)C(C)(C)[C@H]2[C@@H]5O)[C@@H]3CC[C@@H]14,Activity,MDA-MB-231 [8],0.55%
same,Activity,MDA-MB-231 [9],83.05%
same,Activity,MDA-MB-231 [10],5.05%
same,Activity,MDA-MB-231 [11],73%
same,Activity,MDA-MB-231 [12],52.3%
same,TGI,MDA-MB-231 [27],Active
same,IC50,MCF7,0.98 µM
same,Activity,MDA-MB-231 [13],10.15%
same,Activity,Mus musculus,Non-toxic
same,IC50,MDA-MB-231 [1],5.6 µM
same,Activity,MDA-MB-231 [14],Dose-dependent effect
same,Activity,MDA-MB-231 [15],39.1%
same,Activity,MDA-MB-231 [16],Active
same,Activity,MDA-MB-231 [17],Dose-dependent effect
same,IC50,cells,6.02 µM
same,inhibition,MDA-MB-231 [18],Active
same,Activity,MDA-MB-231 [19],0.3%
same,IC50,HMEC,10.2 µM
same,Activity,MDA-MB-231 [20],16.55%
same,Activity,MDA-MB-231 [21],Active
same,Activity,MDA-MB-231 [22],Dose-dependent effect
same,Activity,MDA-MB-231 [23],8.3%
same,Activity,MDA-MB-231 [24],11.35%
same,Activity,MDA-MB-231 [25],0.3%
same,Activity,MDA-MB-231 [26],Active
